Published values gathered from unrelated publications.
Target: Mitogen-activated protein kinase kinase kinase 9 (MAP3K9, Homo sapiens, UniProt P80192)

Compound	observed	technique	tested at	remaining binding [%]
O=C(NCCCN1CCOCC1)c1ccc(Nc2nccc(-c3cc4ccccc4s3)n2)cc1	binding	competition with immobilised ligand	1 µM	14
CN(c1nccc(-c2cnn3ncccc23)n1)C1CC1	binding		1 µM	85
CN(C)c1ncnc(-c2ccc3nc(Nc4cc(CN5CCN(C(=O)CC(F)(F)F)CC5)ccn4)[nH]c3c2)c1Cl	cell-free assay	competition with immobilised ligand	1 µM	90
FC(F)(F)Oc1cccc(-c2cnc3ccc(-c4ccncc4)nn23)c1	cell-free assay	competition with immobilised ligand	5 µM	77
O=C(c1ccc(Nc2nccc(-c3cc4ccccc4s3)n2)cc1)N1CCC(N2CCCC2)CC1	binding	competition with immobilised ligand	1 µM	27
CO[C@@H](C)c1c(Nc2ccc([C@@H](N(C)C(=O)C3CCS(=O)(=O)CC3)C(F)(F)F)cc2)cnc2cc(Cl)nn12	cell-free assay	competition with immobilised ligand	1 µM	81
C[C@@H]1CN(c2ccc3ncc(-c4ccc5[nH]nc(C6CC6)c5c4)n3n2)C[C@H](C)O1	binding	competition with immobilised ligand	50 nM	96
C=CC(=O)N1CCC(C(=O)NCC(=O)N2CCN(c3nc(-c4cnc(N)nc4C(F)F)nc(N4CCOCC4)n3)CC2)CC1	binding	competition with immobilised ligand	1 µM	96
F[C@@H]1CCN(c2nccc(-c3cnn4ncccc34)n2)C1	binding		1 µM	78
N#Cc1ccc(Nc2ccc3[nH]c(=O)[nH]c3c2)c(Cl)c1	cell-free assay	competition with immobilised ligand	1 µM	100
CN(C)c1ncc(F)c(-c2cnn3ncccc23)n1	binding		1 µM	100
C[C@H](NC(=O)c1cnc2n1[C@](C)(Cc1ccc(C#N)cc1)C(=O)N2c1cc(Cl)c(F)c(Cl)c1)C(=O)NC1(c2ccccn2)CC1	cell-free assay	competition with immobilised ligand	1 µM	100
CC(C)(C)c1ccc(-c2nc(CBr)nn2-c2cccc(O)c2)cc1	cell-free assay	competition with immobilised ligand	10 µM	91
CN(C)c1nccc(-c2cnc3ncccn23)n1	binding		1 µM	65
O=C(Nc1c[nH]nc1C(=O)NC1CCNCC1)c1cc(F)cc(F)c1	binding	competition with immobilised ligand	1 µM	100
CN(CCCC(F)(F)F)c1nccc(-c2cnn3ncccc23)n1	binding		1 µM	88
Cc1nccc(COC(=O)N2C[C@@H]3[C@@H](CNC(=O)c4ccc5[nH]nnc5c4)[C@@H]3C2)n1	cell-free assay	competition with immobilised ligand	1 µM	89
COc1cnc(Nc2cccc(S(N)(=O)=O)c2)nc1N1CCN(c2ccccc2)C(=O)C1	binding	competition with immobilised ligand	1 µM	98
CC1CCCN1c1nccc(-c2cnn3ncccc23)n1 (stereo not shown)	binding		1 µM	100
CCCCN(CCCC)C(=O)CN1C[C@@H](c2cc(OC)c3c(c2)OCO3)[C@H](C(=O)O)[C@H]1CC(C)(C)CCC	cell-free assay	competition with immobilised ligand	1 µM	98.8
COc1ncc2cc3ccccc3nc2c1C#N	cell-free assay	competition with immobilised ligand	5 µM	97
C[C@@]1(Cc2ccc(C#N)cc2)C(=O)N(c2cc(Cl)cc(Cl)c2)c2ncc(C(=O)NC3(c4nc(C5CCC5)no4)CC3)n21	cell-free assay	competition with immobilised ligand	1 µM	100
C[C@@H](c1ccc(-n2cnc3c(N)ncnc32)cc1)N1CCc2nn(C)c(Cc3ccccc3)c2C1=O	binding	competition with immobilised ligand	0.1 µM	95
O=C(NCCCN1CCOCC1)c1ccc(Nc2ncc(Cl)c(-c3ccc(Cl)s3)n2)cc1	binding	competition with immobilised ligand	1 µM	11
C[C@@H]1CCN(c2nccc(-c3cnn4ncccc34)n2)C1	binding		1 µM	100
